Several values for one entry are separate records, joined by “and”; a condition that tells them apart may be missing. Equal values may be shown once. Read-outs that look alike come from different tables or passages of the source.
Assays:
[1] = tested on: Aβ38, Aβ40 and Aβ42 formation in H4 cells overexpressing human APPK595N/M596L; experiment: Aβ secretion assay; assay type: cell-based; conditions: for Aβ38 E max / Aβ40 E max / Aβ42 E max / IC50: H4 cells hAPPK595N/M596L, 24 h treatment; for Effect on Aβ species at low nanomolar (sub-inhibitory) concentrations: low nanomolar concentrations (DAPT: 10 nM); for Emax: Homo sapiens
In short: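 H4 human neuroglioma line stably transfected with human APP695 K595N/M596L (Swedish) under a CMV/chicken β-actin promoter. Cells were plated at 1×10^4 per 96-well in OptiMEM with 10% FBS, 1% penicillin/streptomycin, 200 μg/ml hygromycin-B and 2.5 μg/ml blasticidin-S. After 48 h the medium was exchanged and cells were dosed for 24 h at 37°C, 5% CO2 with DMSO-dissolved compound at a range of concentrations, vehicle constant.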

[2] = tested on: Aβ38, Aβ40 and Aβ42 formation in primary chicken telencephalic neurons; experiment: Aβ secretion assay; assay type: cell-based; conditions: for Aβ38 E max / Aβ40 E max / Aβ42 E max / IC50: 24 h treatment
In short: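 Telencephalic neurons from E8 Lohman Brown chicken embryos, mechanically dissociated through a nylon sieve. Neurons were plated at 1.8×10^6 per poly-D-lysine-coated 24-well in DMEM (4.5 g glucose/l, 5% Nu Serum, 0.01% gentamicin, 2 mM L-glutamine). After 48 h the medium was exchanged and neurons were treated for 24 h at 37°C, 5% CO2 with DMSO-dissolved compound at a range of concentrations, vehicle constant.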

[3] = tested on: H4 cells overexpressing human APPK595N/M596L; experiment: MTT viability assay, H4 cells; assay type: cell-based; conditions: data not shown
[4] = tested on: primary chicken telencephalic neurons; experiment: MTT viability assay, primary chicken neurons; assay type: cell-based; conditions: data not shown
In short: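 MTT viability assay in primary E8 chicken telencephalic neurons. Neurons were plated at 3×10^5 per poly-D-lysine-coated 96-well in DMEM with 5% Nu Serum, 0.01% gentamicin and 2 mM L-glutamine, kept at 37°C, 5% CO2, and exposed to DMSO-dissolved compound over a concentration range.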

Aβ42 levels = conditions: 100 μM; ref Okochi et al. [2006]; cited from earlier work
[5] = tested on: Aβ formation in primary human neuronal cultures; conditions: read-out: IC50 Aβ total, ref Dovey et al. [2001]; cited from earlier work
[6] = tested on: total Aβ content in brain tissue; conditions: in vivo administration; ref Dovey et al. [2001]; cited from earlier work
[7] = read-out: Aβ38 IC50, primary chicken neurons
[8] = read-out: Aβ40 IC50, primary chicken neurons
[9] = read-out: Aβ42 IC50, primary chicken neurons
[10] = H4 cells, 100 μM compound, 24 h, mean ± SEM
[11] = primary chicken neurons, 25 μM compound, 24 h, mean ± SEM
[12] = primary chicken neurons, 50 μM compound, 24 h, mean ± SEM
[13] = primary chicken neurons, 10 μM compound, 24 h, mean ± SEM
[14] = H4 cells, 10 μM compound, 24 h, mean ± SEM

Compound | Aβ38 E max [1] [%] | Aβ40 E max [1] [%] | Aβ42 E max [1] [%] | Concentration at which Aβ38, Aβ40 and Aβ42 levels start to decline ([1]; H4 cells, 24 h) [nM] | Effect on Aβ species at low nanomolar (sub-inhibitory) concentrations ([1]; H4 cells) | IC50 ([1]; read-out: Aβ38 IC50) | IC50 ([1]; read-out: Aβ40 IC50) | IC50 ([1]; read-out: Aβ42 IC50) | Concentration at which Aβ38, Aβ40 and Aβ42 levels start to decline ([2]; primary chicken neurons, 24 h) [nM] | Aβ38 E max ([2]; primary chicken neurons) [%] | Aβ40 E max ([2]; primary chicken neurons) [%] | Aβ42 E max ([2]; primary chicken neurons) [%] | Effect on Aβ species at low nanomolar (sub-inhibitory) concentrations ([2]; primary chicken neurons) | IC50 [2, 7] [nM] | IC50 [2, 8] | IC50 [2, 9] [nM] | Cell viability (MTT), result in words [3] | Cell viability (MTT), result in words [4] | Aβ42 level in percent of vehicle-treated cultures [1, 10] [%] | Concentration at which Aβ42 levels start to decline ([1]; H4 cells, 24 h) [µM] | also measured
COC(=O)[C@@H](NC(=O)[C@H](C)NC(=O)Cc1cc(F)cc(F)c1)c1ccccc1 [DAPM, N-(N-3,5-difluorophenacetyl)-L-alanyl-S-phenylglycine methyl ester] | 100 | 100 | 100 | 50 | increase of all three Aβ forms | 19.9 nM and 20 nM | 23.1 nM and 23 nM | 25.9 nM and 26 nM | 50 | 100 | 100 | 100 | no increase in Aβ secretion | 61.9 | 99.7 nM and 100 nM | 107 | no effect on cell viability | no effect on cell viability |  |  | 
β-secretase inhibitor IV | 88 | 79 | 86 |  |  | 92.3 nM | 125 nM | 216 nM | 5 | 91 | 76 | 70 |  | 3.7 | 4.7 nM | 4.8 | no reduction in cell viability | no reduction in cell viability |  |  | Potency of BACE-1 inhibition in primary cells relative to H4 cell line ([2]; primary chicken neurons versus H4 cells hAPPK595N/M596L): approximately tenfold more potent; Aβ42 reduction ([2]; primary chicken neurons, inhibitor concentration 25 nM): more than 50%
CSc1ccc(/C=C2/C(C)=C(CC(=O)O)c3cc(F)ccc32)cc1 [Sulindac sulfide, (Z)-5-fluoro-2-methyl-1-[p-(methylthio)benzylidene]indene-3-acetic acid] |  |  |  |  |  |  |  |  |  |  |  |  |  |  |  |  |  |  | 39.3 ± 2.0 | 50 | Aβ42 level in percent of vehicle-treated cultures ([1]; H4 cells, 50 μM compound, 24 h, mean ± SEM): 75.0 ± 7.1%; Aβ40 production (effect in words) ([1]; H4 cells, 100 μM compound, 24 h): unaltered; Emax ([1]; 24 h, read-out: Aβ42 E max): 100%; Aβ38 level in percent of vehicle-treated cultures [2, 11]: approximately 149.7 ± 6.4%; Aβ42 level in percent of vehicle-treated cultures [2, 11]: 54.7 ± 6.4%; Aβ42 level in percent of vehicle-treated cultures [2, 12]: 25.3 ± 2.1%; Concentration at which Aβ42 levels start to decline ([2]; primary chicken neurons, 24 h): 25 µM; Concentration at which cell toxicity starts (viability assay) ([3]; minor cell toxicity): 150 µM; Concentration at which toxicity starts (viability assay) [4]: 75 µM
O=C(O)c1cc(Oc2ccc([N+](=O)[O-])cc2)cc(Oc2ccc([N+](=O)[O-])cc2)c1 [CW, 3,5-bis(4-nitrophenoxy)benzoic acid] |  |  |  |  |  |  |  |  |  |  |  |  |  |  |  |  | no cell toxicity |  | 16.0 ± 1.8 | 50 | Aβ38 level in percent of vehicle-treated cultures [1, 10]: 287.5 ± 31.2%; Emax ([1]; 24 h, read-out: Aβ42 E max): 100%; Aβ38 level in percent of vehicle-treated cultures [2, 13]: 127.9 ± 0.9%; Aβ42 level in percent of vehicle-treated cultures [2, 13]: 63.6 ± 2.4%; Aβ38 level in percent of vehicle-treated cultures [2, 12]: 159.3 ± 8.0%; Aβ42 level in percent of vehicle-treated cultures [2, 12]: 29.9 ± 1.2%; Concentration at which Aβ42 levels start to decline ([2]; primary chicken neurons, 24 h): 5 µM; Aβ40 content (effect in words) ([2]; primary chicken neurons, up to 50 μM compound): unchanged; Concentration at which toxicity starts (viability assay) [4]: 150 µM; Effect on Aβ42 levels (Aβ42 levels): reduce Aβ42 levels
CCCC[C@@H](C=O)NC(=O)[C@H](CC(C)C)NC(=O)OCc1ccccc1 [Calpeptin, benzyloxycarbonylleucyl-norleucinal] |  |  |  |  |  |  |  |  |  |  |  |  |  |  |  |  | No toxicity | No toxicity |  |  | Aβ38 level in percent of vehicle-treated cultures [1, 14]: 12.9 ± 2.6%; Aβ40 level in percent of vehicle-treated cultures [1, 14]: 35.5 ± 2.2%; Aβ42 level in percent of vehicle-treated cultures [1, 14]: 90.3 ± 6.0%; Effect on Aβ levels up to 1 μM ([1]; H4 cells, up to a concentration of 1 μM): did not evoke any dramatic changes; Emax ([1]; 24 h, read-out: Aβ38 E max): 100%; Emax ([1]; 24 h, read-out: Aβ40 E max): 100%; Aβ38 level in percent of vehicle-treated cultures [2, 13]: 31.1 ± 1.8%; Aβ40 level in percent of vehicle-treated cultures [2, 13]: 89.9 ± 3.8%; Aβ42 level in percent of vehicle-treated cultures [2, 13]: 259.3 ± 7.3%; Effect on Aβ levels up to 1 μM ([2]; primary chicken neurons, up to a concentration of 1 μM): no effect
C[C@H](NC(=O)Cc1cc(F)cc(F)c1)C(=O)N[C@H](C(=O)OC(C)(C)C)c1ccccc1 [DAPT, N-[N-(3,5-difluorophenacetyl-L-alanyl)]-S-phenylglycine t-butyl ester] | 100 | 100 | 100 | 50 | increased the formation of all three Aβ species | 50.3 nM and 50 nM | 61.4 nM and 61 nM | 63.8 nM and 64 nM | 100 | 100 | 100 | 100 | no dramatic increase in Aβ levels | 71.2 | 92.8 nM and 93 nM | 101 | not affected | not affected |  |  | IC50 [5]: 115 nM; Concentration in brain tissue that reduced total Aβ content [6]: ≥ 200 nM
